Test results taken from ChEMBL document CHEMBL5046323, “Discovery of Phospholipase D Inhibitors with Improved Drug-like Properties and Central Nervous System Penetrance” (ACS Med Chem Lett, 2022).
≈ marks a conversion by molar mass, not a printed value.

Tests used:
[1] = molecular target: Phospholipase D2 (Homo sapiens, UniProt O14939); test: Inhibition of PLD2 (unknown origin) expressed in human HEK cells by immunoprecipitation; type: cell-based
Method in brief: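 PLD1 or PLD2 immunoprecipitated from HEK-293 cell lysates and captured on plate with an antibody (ELISA format); 08:0 phosphatidylcholine substrate; released choline detected by Amplex Red readout.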

[2] = Microsomal stability in rat liver microsomes assessed as intrinsic clearance; type: ADME, Microsome; details: read-out: CLH
Method in brief: (§1)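 Intrinsic clearance (CLint) determined in rat or human liver microsomes.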

[3] = Unbound clearance in iv dosed rat administered as cassette dose; type: ADME, organism-based; details: in vivo
Method in brief: (§2)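 Rat IV clearance from cassette dosing; unbound clearance calculated as CL/fu.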

[4] = Microsomal stability in human liver microsomes assessed as intrinsic clearance; type: ADME, Microsome; details: read-out: CLH; method in brief: as §1
[5] = Clearance in iv dosed rat administered as cassette dose; type: ADME, organism-based; details: in vivo; method in brief: as §2
[6] = Kinetic solubility of compound at pH 6.8; type: physicochemical; details: buffer, read-out: Kinetic_solubility
Method in brief: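 Kinetic solubility measured at pH 6.8.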

[7] = tested on: MDR1 (P-gp); test: Efflux ratio of apparent permeability from basolateral to apical side over apical to basolateral side in dog MDCK-MDR1 cells; type: ADME, cell-based, Canis lupus familiaris
Method in brief: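 Efflux ratio calculated as Papp(B–A)/Papp(A–B) across MDR1-transfected MDCK monolayers.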

[8] = molecular target: T1, Phospholipase D1 (Homo sapiens, UniProt Q13393); test: Inhibition of PLD1 (unknown origin) expressed in human HEK cells by immunoprecipitation assay; type: cell-based
T1 sequence (Q13393 whole entry): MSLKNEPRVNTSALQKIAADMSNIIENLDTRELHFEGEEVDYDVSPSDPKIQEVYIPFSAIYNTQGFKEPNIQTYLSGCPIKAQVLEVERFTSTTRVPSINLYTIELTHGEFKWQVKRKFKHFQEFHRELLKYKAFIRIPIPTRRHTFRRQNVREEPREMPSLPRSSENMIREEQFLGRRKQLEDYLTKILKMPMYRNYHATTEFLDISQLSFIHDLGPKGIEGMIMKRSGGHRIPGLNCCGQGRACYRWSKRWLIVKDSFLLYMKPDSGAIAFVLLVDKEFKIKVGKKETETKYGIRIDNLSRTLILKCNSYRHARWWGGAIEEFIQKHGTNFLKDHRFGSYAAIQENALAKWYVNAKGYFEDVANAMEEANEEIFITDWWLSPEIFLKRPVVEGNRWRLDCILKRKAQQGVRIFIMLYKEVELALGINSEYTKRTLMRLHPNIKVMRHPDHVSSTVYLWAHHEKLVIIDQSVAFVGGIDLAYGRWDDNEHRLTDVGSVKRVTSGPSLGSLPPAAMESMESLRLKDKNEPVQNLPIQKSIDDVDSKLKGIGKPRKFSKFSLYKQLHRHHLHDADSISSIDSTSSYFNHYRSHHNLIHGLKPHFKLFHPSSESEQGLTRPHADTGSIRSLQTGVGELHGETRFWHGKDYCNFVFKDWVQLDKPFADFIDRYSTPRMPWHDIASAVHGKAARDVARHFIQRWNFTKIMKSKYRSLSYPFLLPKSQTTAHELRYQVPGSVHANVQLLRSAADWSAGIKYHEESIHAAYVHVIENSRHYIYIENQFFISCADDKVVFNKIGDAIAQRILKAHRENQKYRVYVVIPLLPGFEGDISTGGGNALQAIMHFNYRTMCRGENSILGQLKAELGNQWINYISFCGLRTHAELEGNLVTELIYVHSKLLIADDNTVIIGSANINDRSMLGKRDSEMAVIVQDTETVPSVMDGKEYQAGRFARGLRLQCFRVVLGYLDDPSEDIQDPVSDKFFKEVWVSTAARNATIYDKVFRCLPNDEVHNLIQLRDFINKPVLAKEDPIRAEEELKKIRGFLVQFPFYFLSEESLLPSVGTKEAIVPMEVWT

[9] = molecular target: Phospholipase D1 (Homo sapiens) (UniProt Q13393); test: Inhibition of PLD1 in human Calu-1 cells assessed as reduction in d9-phosphobutanol formation by mass spectrometry-based transphosphatidylation assay
[10] = tested on: BCRP; test: Efflux ratio of apparent permeability from basolateral to apical side over apical to basolateral side in dog MDCK-BCRP cells; type: ADME, cell-based, Canis lupus familiaris

Sequence of Phospholipase D2 (O14939 whole entry): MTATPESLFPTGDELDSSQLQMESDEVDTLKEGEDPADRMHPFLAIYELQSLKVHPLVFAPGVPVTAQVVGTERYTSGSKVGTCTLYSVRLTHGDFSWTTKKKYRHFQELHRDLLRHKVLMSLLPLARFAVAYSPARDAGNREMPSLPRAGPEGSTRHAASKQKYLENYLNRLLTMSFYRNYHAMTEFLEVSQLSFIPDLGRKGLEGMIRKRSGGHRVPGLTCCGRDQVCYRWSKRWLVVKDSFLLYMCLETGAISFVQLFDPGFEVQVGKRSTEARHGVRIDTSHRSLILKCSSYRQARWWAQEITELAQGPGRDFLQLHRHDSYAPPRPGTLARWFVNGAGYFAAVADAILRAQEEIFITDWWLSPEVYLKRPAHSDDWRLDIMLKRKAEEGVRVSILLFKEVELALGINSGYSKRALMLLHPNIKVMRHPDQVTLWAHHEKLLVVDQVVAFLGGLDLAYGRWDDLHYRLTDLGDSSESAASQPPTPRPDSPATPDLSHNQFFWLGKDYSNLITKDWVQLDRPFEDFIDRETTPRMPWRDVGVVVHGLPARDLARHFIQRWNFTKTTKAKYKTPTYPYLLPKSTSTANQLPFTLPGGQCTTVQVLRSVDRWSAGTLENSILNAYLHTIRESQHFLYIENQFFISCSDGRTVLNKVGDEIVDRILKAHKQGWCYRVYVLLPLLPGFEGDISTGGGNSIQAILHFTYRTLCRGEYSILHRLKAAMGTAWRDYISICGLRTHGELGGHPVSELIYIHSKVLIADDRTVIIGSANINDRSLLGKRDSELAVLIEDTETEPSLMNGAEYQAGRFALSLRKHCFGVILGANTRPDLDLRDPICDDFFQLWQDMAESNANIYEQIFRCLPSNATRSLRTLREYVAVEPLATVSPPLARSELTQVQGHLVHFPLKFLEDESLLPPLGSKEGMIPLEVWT

SMILES | IC50 [1] [nM] | CLint scaled [2] [mL/min/kg] | CL free [3] [mL/min/kg] | CLint scaled [4] [mL/min/kg] | clearance [5] [mL/min/kg] | solubility kinetic [6] [µg/mL] | efflux ratio [7] | IC50 [8] [nM] | IC50 [9] [nM] | efflux ratio [10]
C[C@@H](CN1CCC2(CC1)C(=O)NCN2c1cccc(F)c1)NC(=O)c1ccc(Br)cc1 | 67 | 312 | > 3800 | 89 | 36 | 3.8 (≈ 7.76 µM) | – | – | – | –
C[C@@H]1CN(C(=O)[C@H](C)N2CCC(n3c(=O)[nH]c4ccccc43)CC2)Cc2ccccc21 | 320 | > 300 | – | > 200 | – | – | 22 | 100 | 6 | –
CC(=O)N(C)CCN1CCC(n2c(=O)[nH]c3cc(Cl)ccc32)CC1 | > 10000 | – | – | – | – | – | 24 | 130 | 180 | –
C[C@@H](CN1CCC(n2c(=O)[nH]c3ccccc32)CC1)NC(=O)c1ccc(F)cc1 | 5600 | 170 | – | < 4 | – | – | 82 | 33 | 16 | –
C[C@@H](CN1CCC2(CC1)OC(=O)Nc1cccnc12)NC(=O)c1ccc(F)cc1 | 4100 | 48 | 83 | 13 | 40 | 59 (≈ 148 µM) | 68 | 200 | 54 | –
C[C@@H](CN1CCC2(CC1)NC(=O)Nc1ccccc12)NC(=O)c1ccc(F)cc1 | > 10000 | 66 | 74 | 14 | 15 | 51 (≈ 129 µM) | 67 | 280 | 720 | –
C[C@@H]1CNCCN1C(=O)[C@H](C)N1CCC(n2c(=O)[nH]c3ccccc32)CC1 | – | 84 | – | 12 | – | – | 5.4 | 140 | 180 | –
C[C@@H]1CN(C(=O)[C@H](C)N2CCC(n3c(=O)[nH]c4ccccc43)CC2)CCN1 | – | 29 | 73 | < 5 | 39 | – | 13 | 320 | 190 | –
C[C@@H](C(=O)N1CCNC(C)(C)C1)N1CCC(n2c(=O)[nH]c3ccccc32)CC1 | 7000 | 56 | 73 | 8 | 39 | – | 5.2 | 360 | 280 | –
C[C@@H](CN1CCC2(CC1)OC(=O)Nc1cc(F)ccc12)NC(=O)c1ccc(F)cc1 | 1000 | 250 | – | 68 | – | – | 42 | 71 | 78 | –
C[C@@H](CN1CCC2(CC1)c1ccccc1NC(=O)N2C)NC(=O)c1ccc(F)cc1 | > 10000 | 113 | – | 39 | – | 71 (≈ 173 µM) | 93 | > 10000 | > 10000 | –
C[C@@H](CN1CCC2(CC1)OC(=O)NC[C@H]2c1cccc(F)c1)NC(=O)c1ccc(F)cc1 | 64 | 394 | 308 | 38 | 119 | 61 (≈ 138 µM) | 12 | 22 | 2 | –
C[C@@H](CN1CCC(c2n[nH]c3ccccc23)CC1)NC(=O)c1ccc(F)cc1 | > 10000 | 311 | – | 42 | – | – | 8 | 970 | 4200 | –
C[C@@H](C(=O)N1CCC(F)(F)C1)N1CCC(n2c(=O)[nH]c3ccccc32)CC1 | 2900 | > 300 | 192 | 10 | 34 | – | 2.5 | 170 | 1200 | 1.2
C[C@H]1CN(C(=O)[C@H](C)N2CCC(n3c(=O)[nH]c4ccccc43)CC2)CCN1 | 1100 | < 10 | 73 | < 5 | 39 | – | 5.5 | 76 | 160 | 2.3
C[C@@H](CN1CCC(N2CCNC2=O)CC1)NC(=O)c1ccc(F)cc1 | > 10000 | 16 | – | < 4 | – | – | 7.7 | > 10000 | > 10000 | –
CC[C@H]1CN(C(=O)[C@H](C)N2CCC(n3c(=O)[nH]c4ccccc43)CC2)CCN1 | 920 | 59 | – | < 4 | – | – | 50 | 68 | 44 | –
C[C@@H](CN1CCC2(CC1)CC(=O)Nc1ccccc12)NC(=O)c1ccc(F)cc1 | > 10000 | 83 | 42 | 28 | 8.6 | 59 (≈ 149 µM) | 11 | 490 | 460 | –
C[C@@H](CN1CCC(n2c(=O)oc3ccccc32)CC1)NC(=O)c1ccc(F)cc1 | > 10000 | 314 | – | 23 | – | – | 2 | 9300 | > 10000 | –
C[C@@H]1CN(C(=O)[C@H](C)N2CCC(n3c(=O)[nH]c4ccccc43)CC2)C[C@H](C)N1 | 200 | 43 | 68 | 6.9 | 45 | – | 14 | 40 | 32 | –
C[C@@H](CN1CCC2(CC1)OC(=O)Nc1ccncc12)NC(=O)c1ccc(F)cc1 | 3200 | 50 | 69 | 12 | 48 | 58 (≈ 146 µM) | 47 | 110 | 78 | –
C[C@@H](CN1CCC2(CC1)OC(=O)Nc1ccccc12)NC(=O)c1ccc(F)cc1 | 1300 | 103 | 172 | 39 | 40 | 76 (≈ 191 µM) | 218 | 66 | 74 | –
C[C@@H](C(=O)N1CCOCC1)N1CCC(n2c(=O)[nH]c3ccccc32)CC1 | > 10000 | 162 | – | < 5 | 13 | – | 36 | 380 | 560 | 1.5
C[C@@H](CN1CCC(N2C(=O)Cc3ccccc32)CC1)NC(=O)c1ccc(F)cc1 | > 10000 | 311 | – | 42 | – | – | 8 | 1200 | 1100 | –
